Key:
fMet-Leu-Phe receptor [1] = biological target: T1, fMet-Leu-Phe receptor (Homo sapiens, UniProt P21462); test: Binding affinity towards fMLF receptor using human neutrophils
T1 sequence (P21462 whole entry): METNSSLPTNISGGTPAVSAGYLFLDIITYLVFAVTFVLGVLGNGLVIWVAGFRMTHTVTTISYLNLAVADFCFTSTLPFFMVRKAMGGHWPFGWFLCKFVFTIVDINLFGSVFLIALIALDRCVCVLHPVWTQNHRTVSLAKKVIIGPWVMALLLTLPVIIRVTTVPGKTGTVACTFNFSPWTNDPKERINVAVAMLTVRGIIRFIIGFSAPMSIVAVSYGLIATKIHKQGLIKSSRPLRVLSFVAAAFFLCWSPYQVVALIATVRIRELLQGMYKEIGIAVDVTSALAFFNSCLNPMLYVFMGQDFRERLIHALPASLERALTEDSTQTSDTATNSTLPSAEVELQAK
Summary of the method: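 Competition binding on human neutrophils: the peptide displaces tritiated fMLF from the fMLF receptor. Values are mean ± SE of 2–3 independent experiments.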

fMet-Leu-Phe receptor [2] = biological target: T1, fMet-Leu-Phe receptor; test: Agonistic activity was determined by measuring the ability to induce superoxide production(as measured by reduction of cytochrome C) using human neutrophils; format: functional
Summary of the method: (§1)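 Human neutrophils; agonist read-out is superoxide generation induced by the peptide, followed as cytochrome C reduction. Values are mean ± SE of 2–3 independent experiments.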

Homo sapiens [3] = organism: Homo sapiens; test: Antagonistic activity was determined by measuring the compound's ability to inhibit superoxide production (stimulated by fMLF) using human neutrophils; NA= No activity at 30 uM; format: functional, organism-based
Summary of the method: (§2)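 Human neutrophils stimulated with fMLF, with the peptide present. Antagonism is the inhibition of fMLF-driven superoxide production, read as cytochrome C reduction. Values are mean ± SE of 2–3 independent experiments.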

Homo sapiens [4] = organism: Homo sapiens; test: Agonistic activity was determined by measuring the compound's ability to induce superoxide production(as measured by reduction of cytochrome C) using human neutrophils; NA= No activity at 30 uM.; format: functional, organism-based; summary of the method: as §1
fMet-Leu-Phe receptor [5] = biological target: T1, fMet-Leu-Phe receptor; test: Antagonistic activity was determined by measuring the ability to inhibit superoxide production (stimulated by fMLF) using human neutrophils; format: functional; summary of the method: as §2
[6] = Agonistic activity was determined by measuring the compound's ability to induce superoxide production(as measured by reduction of cytochrome C) using human neutrophils; format: functional; summary of the method: as §1
fMet-Leu-Phe receptor [7] = biological target: T1, fMet-Leu-Phe receptor; test: Agonistic activity was determined by measuring the ability to induce superoxide production(as measured by reduction of cytochrome C) using human neutrophils; NA= No activity at 30 uM; format: functional; summary of the method: as §1

| Compound | IC50 (fMet-Leu-Phe receptor [1]) | EC50 (fMet-Leu-Phe receptor [2]) | IC50 (Homo sapiens [3]) | EC50 (Homo sapiens [4]) | IC50 (fMet-Leu-Phe receptor [5]) | EC50 [6] | EC50 (fMet-Leu-Phe receptor [7]) |
| --- | --- | --- | --- | --- | --- | --- | --- |
| CSCC[C@H](NC(=O)Nc1ccc(Cl)cc1)C(=O)N[C@@H](CC(C)C)C(=O)N[C@@H](Cc1ccccc1)C(=O)O | 2 nM | 1 nM | Not Active |  |  |  |  |
| CC(C)C[C@@H](NC(=O)[C@H](Cc1ccccc1)NC(=O)[C@@H](CC(C)C)NC(=O)[C@H](Cc1ccccc1)NC(N)=O)C(=O)N[C@@H](Cc1ccccc1)C(=O)O | 800 nM |  |  | Not Active | 100 nM |  |  |
| C=C(C)NC(=O)N[C@@H](CCSC)C(=O)N[C@@H](CC(C)C)C(=O)N[C@@H](Cc1ccccc1)C(=O)O | 300 nM |  |  |  |  | 400 nM |  |
| CSCC[C@H](NC(N)=O)C(=O)N[C@@H](CC(C)C)C(=O)N[C@@H](Cc1ccccc1)C(=O)O | 2000 nM | 3000 nM |  |  |  |  |  |
| CSCC[C@H](NC(=O)Nc1cccc(C)c1)C(=O)N[C@@H](CC(C)C)C(=O)N[C@@H](Cc1ccccc1)C(=O)O | 100 nM | 900 nM |  |  | 1600 nM |  |  |
| CSCC[C@H](NC(=O)Nc1ccc(C)cc1)C(=O)N[C@@H](CC(C)C)C(=O)N[C@@H](Cc1ccccc1)C(=O)O | 2 nM | 2 nM | Not Active |  |  |  |  |
| CCNC(=O)N[C@@H](CCSC)C(=O)N[C@@H](CC(C)C)C(=O)N[C@@H](Cc1ccccc1)C(=O)O | 1000 nM |  |  |  | 3000 nM |  | Not Active |
| CNC(=O)N[C@@H](CCSC)C(=O)N[C@@H](CC(C)C)C(=O)N[C@@H](Cc1ccccc1)C(=O)O | 3000 nM |  |  |  | 2000 nM |  | Not Active |
| CSCC[C@H](NC(=O)NC(C)(C)C)C(=O)N[C@@H](CC(C)C)C(=O)N[C@@H](Cc1ccccc1)C(=O)O | 3000 nM |  |  |  | 2000 nM |  | Not Active |
| CCCNC(=O)N[C@@H](CCSC)C(=O)N[C@@H](CC(C)C)C(=O)N[C@@H](Cc1ccccc1)C(=O)O | 2000 nM |  |  |  | 3000 nM |  | Not Active |
| CCCCNC(=O)N[C@@H](Cc1ccccc1)C(=O)N[C@H](CC(C)C)C(=O)N[C@@H](Cc1ccccc1)C(=O)N[C@H](CC(C)C)C(=O)N[C@@H](Cc1ccccc1)C(=O)O | 300 nM |  |  |  | 600 nM |  | Not Active |
| CSCC[C@H](NC(=O)NC(C)C)C(=O)N[C@@H](CC(C)C)C(=O)N[C@@H](Cc1ccccc1)C(=O)O | 2000 nM |  |  |  | 5000 nM |  |  |
| Cc1cccc(NC(=O)N[C@@H](Cc2ccccc2)C(=O)N[C@H](CC(C)C)C(=O)N[C@@H](Cc2ccccc2)C(=O)N[C@H](CC(C)C)C(=O)N[C@@H](Cc2ccccc2)C(=O)O)c1 | 200 nM |  |  |  | 20 nM |  | Not Active |
| CSCC[C@H](NC(=O)NC12CC3CC(CC(C3)C1)C2)C(=O)N[C@@H](CC(C)C)C(=O)N[C@@H](Cc1ccccc1)C(=O)O | 900 nM |  |  |  | 2000 nM |  |  |

More lines, now with the values ahead:

| IC50 (fMet-Leu-Phe receptor [1]) | EC50 (fMet-Leu-Phe receptor [2]) | IC50 (Homo sapiens [3]) | EC50 (Homo sapiens [4]) | IC50 (fMet-Leu-Phe receptor [5]) | EC50 [6] | EC50 (fMet-Leu-Phe receptor [7]) | Compound |
| --- | --- | --- | --- | --- | --- | --- | --- |
| 30 nM | 40 nM | Not Active |  |  |  |  | CSCC[C@H](NC(=O)Nc1ccccc1)C(=O)N[C@@H](CC(C)C)C(=O)N[C@@H](Cc1ccccc1)C(=O)O |
| 800 nM |  |  |  | 600 nM |  |  | CSCC[C@H](NC(=O)NCc1ccccc1)C(=O)N[C@@H](CC(C)C)C(=O)N[C@@H](Cc1ccccc1)C(=O)O |
| 50 nM |  |  |  | 500 nM |  | Not Active | CC(C)C[C@@H](NC(=O)[C@H](Cc1ccccc1)NC(=O)[C@@H](CC(C)C)NC(=O)[C@H](Cc1ccccc1)NC(=O)Nc1ccccc1)C(=O)N[C@@H](Cc1ccccc1)C(=O)O |
| 200 nM |  |  |  | 500 nM |  | Not Active | CC(C)C[C@@H](NC(=O)[C@H](Cc1ccccc1)NC(=O)[C@@H](CC(C)C)NC(=O)[C@H](Cc1ccccc1)NC(=O)NC(C)C)C(=O)N[C@@H](Cc1ccccc1)C(=O)O |
| 2 nM | 1 nM | Not Active |  |  |  |  | COc1ccc(NC(=O)N[C@@H](CCSC)C(=O)N[C@@H](CC(C)C)C(=O)NC(Cc2ccccc2)C(=O)O)cc1 (stereo not given in full) |
| 20 nM |  |  |  | 300 nM |  | Not Active | CC(C)C[C@@H](NC(=O)[C@H](Cc1ccccc1)NC(=O)[C@@H](CC(C)C)NC(=O)[C@H](Cc1ccccc1)NC(=O)NC12CC3CC(CC(C3)C1)C2)C(=O)N[C@@H](Cc1ccccc1)C(=O)O |
| 1000 nM |  |  |  | 4000 nM |  | Not Active | CSCC[C@H](NC(=O)NCC(C)C)C(=O)N[C@@H](CC(C)C)C(=O)N[C@@H](Cc1ccccc1)C(=O)O |
| 300 nM | 300 nM |  |  |  |  |  | CCCCNC(=O)N[C@@H](CCSC)C(=O)N[C@@H](CC(C)C)C(=O)N[C@@H](Cc1ccccc1)C(=O)O |

— ChEMBL document CHEMBL1129753, “N-terminus urea-substituted chemotactic peptides: new potent agonists and antagonists toward the neutrophil fMLF receptor” (J Med Chem, 1996)
